Screens deposited in PubChem BioAssay by several laboratories.
TRPC6 activator: mouse TRPC6 channel activators, primary screen, cell-based, HEK293, membrane potential dye; Short transient receptor potential channel 6 (Mus musculus), Q61143; HEK293-TRPC6 membrane potential dye fluorescence; stronger effect = higher value; B-score at 10 µM; 310,000 tested, 0.13% active;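 active = B-score of the integrated fluorescence ratio above library mean plus 3 SD, and starting fluorescence ratio within library mean plus 5 SD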;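 note: higher score means more depolarization so channel activation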
TRPC4 act: activators of mouse TRPC4 channel, primary screen, Fluo4 calcium, HEK293 TRPC4beta/mu-opioid cells | Short transient receptor potential channel 4 (Mus musculus), Q9QUQ5 | Fluo4 calcium fluorescence; stronger effect = higher value | B-score at 10 µM | 310,000 tested, 0.49% active;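 active = B-score above 5 SD of library B-scores, and initial fluorescence ratio not above library mean plus 5 SD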;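 note: positive B-score marks a calcium rise read as TRPC4 activation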
Target sequence (Q9QUQ5 whole entry, looked up): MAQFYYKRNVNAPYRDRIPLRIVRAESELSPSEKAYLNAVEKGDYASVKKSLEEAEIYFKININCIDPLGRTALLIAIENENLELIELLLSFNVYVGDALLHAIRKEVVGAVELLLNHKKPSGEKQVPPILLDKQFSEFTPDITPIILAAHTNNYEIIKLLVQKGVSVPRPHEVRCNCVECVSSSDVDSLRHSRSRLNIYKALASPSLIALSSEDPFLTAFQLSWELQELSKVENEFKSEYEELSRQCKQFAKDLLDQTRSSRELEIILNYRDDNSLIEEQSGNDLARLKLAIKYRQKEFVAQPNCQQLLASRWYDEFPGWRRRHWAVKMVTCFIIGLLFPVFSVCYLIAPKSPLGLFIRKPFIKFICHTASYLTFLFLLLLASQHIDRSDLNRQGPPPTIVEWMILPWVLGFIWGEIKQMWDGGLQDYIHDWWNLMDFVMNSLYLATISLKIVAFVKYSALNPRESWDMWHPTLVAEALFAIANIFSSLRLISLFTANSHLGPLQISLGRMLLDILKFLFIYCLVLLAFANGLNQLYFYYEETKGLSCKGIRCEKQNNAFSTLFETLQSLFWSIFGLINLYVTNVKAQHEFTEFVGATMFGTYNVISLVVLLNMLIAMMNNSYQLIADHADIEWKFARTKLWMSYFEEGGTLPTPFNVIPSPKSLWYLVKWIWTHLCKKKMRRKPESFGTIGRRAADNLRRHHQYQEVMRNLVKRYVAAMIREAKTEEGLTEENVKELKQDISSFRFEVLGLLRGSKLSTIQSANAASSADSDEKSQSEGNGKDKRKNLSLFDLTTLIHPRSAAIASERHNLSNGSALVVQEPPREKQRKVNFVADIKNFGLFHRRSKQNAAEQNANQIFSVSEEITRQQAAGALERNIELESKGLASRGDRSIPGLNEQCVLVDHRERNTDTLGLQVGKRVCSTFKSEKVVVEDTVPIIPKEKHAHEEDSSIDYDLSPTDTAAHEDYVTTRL
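Incubation: 45 min room-temperature Fluo4 loading, 110 s read / System: HEK293 cells stably co-expressing mouse TRPC4beta and mu-opioid receptor / Signal: Fluo4 fluorescence, kinetic / Control set: buffer (low) and maximal DAMGO (high) / Measure: integrated baseline-normalised fluorescence ratio, converted to per-well B score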
FID counter: compounds displacing fluorescent DNA intercalator, primary screen, artefact control for HCV NS3 helicase inhibitor project, biochemical, FID fluorescence; DNA fluorescent intercalator displacement; AID 1845, 2009; 290,000 tested, 0.17% active; inhibition, % at 7.9 µM; in the data active = inhibition above about 37%;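 note: higher means more ethidium bromide displaced from hairpin DNA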
TRPC4 PAM: positive allosteric modulators of TRPC4, primary screen, cell-based, mouse TRPC4beta, HEK293 mu-opioid, Fluo-4 calcium | B-score at 10 µM | DAMGO EC20, Fluo-4 Ca2+ flux; stronger effect = higher value | AID 2227, 2009 | Short transient receptor potential channel 4 (Mus musculus), Q9QUQ5 | 310,000 tested, 0.42% active;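 active = B-score of calcium response area above 5 SD of library B-scores, with initial fluorescence ratio within 5 SD of library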
TRPC4 block: inhibitors of mouse TRPC4 channel, primary screen, Fluo4 calcium, HEK293 TRPC4beta/mu-opioid cells; B-score at 10 µM; DAMGO-evoked Fluo4 calcium flux; stronger effect = lower value; Short transient receptor potential channel 4 (Mus musculus), Q9QUQ5; 300,000 tested, 0.39% active;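 active = B-score over 3 SD under the library average, no early fluorescence shift, positive overall ratio signal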
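Assay system – HEK293 line stably carrying TRPC4beta and mu-opioid receptor · Doses – single dose · Detection – Fluo4 calcium-dye fluorescence, kinetic read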
TRPC6 inhibitor: mouse TRPC6 channel inhibitors, primary screen, cell-based, HEK293, membrane potential dye; Short transient receptor potential channel 6 (Mus musculus), Q61143; ACh-evoked depolarization; stronger effect = lower value; B-score at 10 µM; 310,000 tested, 1.1% active; AID 2553, 2010;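 active = B-score under library mean minus 3 SD, initial fluorescence not abnormally high, positive integrated signal ratio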;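 note: B-score derived from integrated fluorescence ratio over the kinetic read; more negative B-score means stronger inhibition of depolarization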
TRPC4 spec 2: second selectivity test of TRPC6 inhibitors: effect on mouse TRPC4. 920 tested, 42% active. inhibition, % at 10 µM. HEK293 TRPC4/MOR, membrane potential dye fluorescence; channel activated by saturating DAMGO dose. shares compounds with TRPC6 inhibitor;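 active = compounds whose fluorescence signal differed from control wells by over 3 SD, either direction, in both duplicate plates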
TRPC4 spec: mouse TRPC4 modulation by TRPC6 hits, confirmation, selectivity assay for TRPC6 inhibitor project, cell-based, HEK293 TRPC4/mu-opioid, membrane potential dye; shares compounds with TRPC6 inhibitor; 920 tested, 61% active; activity change, negative = inhibition, % at 10 µM; membrane potential fluorescence; AID 2777, 2010;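 active = rise or fall in signal beyond 3 SD of buffer-only wells in both replicate plates, either sign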;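 note: integrated kinetic ratio of fluorescence range over baseline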
HEK293 MPD ctr 2-1: nonspecific membrane potential effects, parental HEK293, confirmation, counter-screen for TRPC6 inhibitor project, cell-based, second counter screen | shares compounds with TRPC6 inhibitor | parental HEK293 membrane potential dye fluorescence; maximal acetylcholine challenge after compound addition | signal change vs control, % at 10 µM | 920 tested, 31% active | AID 2779, 2010;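 active = membrane potential signal moving either way by over 3 SD of the maximum-effect control, in both duplicate plates, meaning non-specific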
HEK293 MPD ctr-1: membrane potential modulation in parental HEK293, confirmation, counter-screen for TRPC6 inhibitor project, cell-based | shares compounds with TRPC6 inhibitor | parental HEK293 membrane potential dye fluorescence | membrane potential signal change, % at 10 µM | 920 tested, 60% active;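 active = membrane potential signal shifting up or down by more than 3 SD of buffer-only wells, on both duplicate plates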
HEK293 MPD ctr-2: parental HEK293 membrane potential modulation, confirmation, counter-screen for TRPC6 modulator project, cell-based; shares compounds with TRPC6 inhibitor; membrane potential dye fluorescence; AID 488924, 2010; membrane potential signal change, % at 10 µM; 2,400 tested, 51% active;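 active = membrane potential signal moves up or down beyond 5 SD from buffer-only wells, on both duplicate plates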
HEK293 MPD ctr 2-2: parental HEK293 nonspecific activity of TRPC6 modulators, second screen; shares compounds with TRPC6 inhibitor; membrane potential dye fluorescence; after compound, maximal acetylcholine stimulation; inhibition, % at 10 µM; 2,400 tested, 14% active; AID 488926;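 active = membrane potential signal drops by more than 5 SD from the mean control signal, in both duplicate plates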
TRPC4/MOR mod: TRPC4 modulation by TRPC6 hit compounds, confirmation, selectivity assay for TRPC6 modulator project, cell-based, HEK293 TRPC4/mu-opioid, membrane potential dye, mouse; shares compounds with TRPC6 inhibitor; membrane potential fluorescence; percent change from control (negative = decrease, positive = increase), % at 10 µM; 2,400 tested, 69% active; AID 488927, 2010;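 active = membrane potential signal moved up or down beyond 5 SD of buffer control wells, in both duplicate plates, actives on both sides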
TRPC4/MOR inh 2: second selectivity test of TRPC6 modulators against mouse TRPC4; HEK293 TRPC4/mu-opioid, membrane potential dye fluorescence; stimulated with maximal-effect DAMGO; 2,400 tested, 55% active; inhibition, % at 10 µM; AID 488928; shares compounds with TRPC6 inhibitor;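 active = drop in membrane potential signal beyond 5 SD of the control wells in both duplicate plates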;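 note: TRPC4 counter screen for TRPC6 hits run under conditions tuned for TRPC6 not TRPC4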
TRPC6 inh conf: mouse TRPC6 channel inhibitors, confirmation, HEK293 cells, membrane potential dye, duplicate | 3,300 tested, 43% active | ACh-evoked depolarization | shares compounds with TRPC6 inhibitor | inhibition, % at 10 µM;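 active = fluorescence ratio falls more than 5 SD below the full-stimulation control mean, in both duplicate runs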;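 note: integrated fluorescence ratio of peak minus minimum over baseline after agonist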
TRPC6 act conf: mouse TRPC6 channel activators, confirmation, HEK293 cells, membrane potential dye, duplicate | shares compounds with TRPC6 inhibitor | HEK293-TRPC6 membrane potential dye fluorescence, FDSS | activation, % at 10 µM | 2,800 tested, 11% active | AID 488961, 2010;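 active = ratio signal rise beyond 5 SD above unstimulated control wells' mean, seen in both duplicate runs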
A number is an active result. Rows were chosen to be rich in hits. Some 2.3% of all compounds tested hit in one or more screens of this group.

Cc1cccc(CNc2ncc(-c3cccc([N+](=O)[O-])c3)n2C)c1 was read as TRPC6 activator inactive, TRPC4 act inactive, FID counter inactive, TRPC4 PAM inactive, TRPC4 block inactive, TRPC6 inhibitor -5.9, HEK293 MPD ctr-2 -74%, HEK293 MPD ctr 2-2 inactive, TRPC4/MOR mod -26%, TRPC4/MOR inh 2 57%, TRPC6 inh conf inactive and TRPC6 act conf inactive.
`COc1ccc(Cl)cc1NC(=O)C[n+]1cccc(C)c1` gave TRPC6 activator inactive, TRPC4 act inactive, FID counter inactive, TRPC4 PAM inactive, TRPC4 block inactive and TRPC6 inhibitor inactive.
COc1cc(OC)c2nc(C)c3c(c2c1)N(c1ccc(O)cc1)CC3 was read as TRPC6 activator inactive, TRPC4 act inactive, FID counter inactive, TRPC4 PAM inactive, TRPC4 block inactive, TRPC6 inhibitor -7.19, HEK293 MPD ctr-2 -173.5%, HEK293 MPD ctr 2-2 101.0%, TRPC4/MOR mod -18.0%, TRPC4/MOR inh 2 41.5%, TRPC6 inh conf inactive and TRPC6 act conf inactive.
Screening CCOC(=O)CCC(=O)Nc1ccc(S(=O)(=O)Nc2cc(OC)nc(OC)n2)cc1 returned TRPC6 activator inactive, TRPC4 act inactive, FID counter inactive, TRPC4 PAM inactive, TRPC4 block inactive and TRPC6 inhibitor inactive.
O=C(c1cccc(-n2cccc2)c1)N1CCN(S(=O)(=O)c2c(F)cccc2F)CC1 was read as TRPC6 activator inactive, TRPC4 act inactive, FID counter inactive, TRPC4 PAM inactive, TRPC4 block inactive, TRPC6 inhibitor -6.1, HEK293 MPD ctr-2 inactive, HEK293 MPD ctr 2-2 inactive, TRPC4/MOR mod inactive, TRPC4/MOR inh 2 inactive and TRPC6 inh conf 44%.
Screening O=C(O)c1cn(Cc2ccccc2)c2ccc(Cl)cc2c1=O returned TRPC6 activator inactive, TRPC4 act inactive, TRPC4 PAM inactive, TRPC4 block inactive and TRPC6 inhibitor inactive.
COCC(=O)N1CCC(Oc2ccc(C(=O)NCc3cc(C(C)C)no3)cc2)CC1 was read as TRPC6 activator inactive, TRPC4 act inactive, FID counter inactive, TRPC4 PAM inactive, TRPC4 block inactive and TRPC6 inhibitor inactive.
For CCOC(=O)C1(CCOc2ccccc2)CCN(Cc2ccc(C(=O)OC)cc2)CC1 the results were TRPC6 activator inactive, TRPC4 act inactive, FID counter inactive, TRPC4 PAM inactive, TRPC4 block inactive and TRPC6 inhibitor inactive.
`CC(NCc1ccc(N(C)C)cc1)C1CC2CCC1C2` (configuration not stated) gave TRPC6 activator inactive, TRPC4 act inactive, FID counter inactive, TRPC4 PAM inactive, TRPC4 block inactive, TRPC6 inhibitor -6.55, HEK293 MPD ctr-2 231.0%, HEK293 MPD ctr 2-2 70.0%, TRPC4/MOR mod 51.0%, TRPC4/MOR inh 2 60.5% and TRPC6 inh conf 77.0%.
`Cc1c(O)c(CN2CCCCC2)cc2c3c(c(=O)oc12)CCC3` gave TRPC6 activator inactive, TRPC4 act inactive, FID counter inactive, TRPC4 PAM inactive, TRPC4 block inactive, TRPC6 inhibitor -10, HEK293 MPD ctr-2 -243%, HEK293 MPD ctr 2-2 inactive, TRPC4/MOR mod -39%, TRPC4/MOR inh 2 inactive, TRPC6 inh conf 44% and TRPC6 act conf inactive.
Screening S=C(NCc1ccncc1)Nc1cccc(Cl)c1 returned TRPC6 activator inactive, TRPC4 act inactive, FID counter inactive, TRPC4 PAM inactive, TRPC4 block inactive and TRPC6 inhibitor inactive.
CN(C)CCOC(=O)C12CC3CC(CC(C3)C1)C2 was read as TRPC6 activator inactive, TRPC4 act inactive, FID counter inactive, TRPC4 PAM inactive, TRPC4 block inactive and TRPC6 inhibitor inactive.
For Oc1ccc(N=Nc2ccc(Br)cc2)c(O)c1 the results were TRPC6 activator inactive, TRPC4 act inactive, FID counter inactive, TRPC4 PAM inactive, TRPC4 block inactive, TRPC6 inhibitor -5.3, HEK293 MPD ctr-2 inactive, HEK293 MPD ctr 2-2 inactive, TRPC4/MOR mod inactive, TRPC4/MOR inh 2 inactive, TRPC6 inh conf inactive and TRPC6 act conf inactive.
